Experimental data: ChEMBL document CHEMBL4689842, “EUbOPEN Chemogenomics Library wave 1” (2021)
“And” between values parts separate entries of the source, which are not always exact repeats. Identical values can stand only once.

Columns and labels:
Format in all cases: toxicity, cell-based
U2OS [1] = test: Incucyte cell viability with U2OS; conditions: human, 10 µM, compound concentration 10 uM; also: filed as whole numbers so only -1 and 0 and 1 occur
HEK-293T [2] = test: Multiplex assay against HEK293T; conditions: human, 10 µM, compound concentration 10 uM;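 as to Population Tubulin-Different-Phenotype (%): share of the cells with healthy nuclei that show this phenotype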
How it was run: (§1)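 Hoechst33342, BioTracker Green Microtubule Cytoskeleton Dye, MitoTracker Red and Annexin V Alexa Fluor 680 were added to live cells at seeding, and imaging on a CQ1 microscope at 37°C and 5% CO2 followed compound addition. Gating by CellPathfinder machine learning separated cells into Hoechst high-intensity objects or normal cells, then normal cells into healthy, pyknosed or fragmented nuclei, then pyknosed cells into mitotic or apoptotic. Per cents of healthy-nucleus cells are reported for the tubulin, mitochondrial-mass and membrane-permeability phenotypes.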

Fibroblast [3] = test: Incucyte cell viability with human fibroblast; conditions: 10 µM, compound concentration 10 uM; also: filed as whole numbers so only -1 and 0 and 1 occur
Fibroblast [4] = test: Multiplex assay against human fibroblast; conditions: 10 µM, compound concentration 10 uM; how it was run: as §1
HEK-293T [5] = test: Incucyte cell viability with HEK293T; conditions: human, 10 µM, compound concentration 10 uM; also: filed as whole numbers so only -1 and 0 and 1 occur
U2OS [6] = test: Multiplex assay against U2OS; conditions: human, 10 µM, compound concentration 10 uM; how it was run: as §1
[7] = 0 h, replicate number 2, timepoint 0 hours
[8] = 6 h, replicate number 1, timepoint 6 hours
[9] = 12 h, replicate number 1, timepoint 12 hours
[10] = 12 h, replicate number 2, timepoint 12 hours
[11] = 18 h, replicate number 1, timepoint 18 hours
[12] = 18 h, replicate number 2, timepoint 18 hours
[13] = 24 h, replicate number 1, timepoint 24 hours
[14] = 24 h, replicate number 2, timepoint 24 hours

Cc1c(Oc2ccc(F)cc2)c(OC(C)C)nn1-c1ccc(C2CC2)cn1 [IPP/CNRS-A019]
Growth Rate (U2OS [1]; [7]): 0 | Growth Rate (U2OS [1]; [8]): 1 | Growth Rate (U2OS [1]; 6 h, replicate number 2, timepoint 6 hours): 0 | Growth Rate (U2OS [1]; [9]): 1 | Growth Rate (U2OS [1]; [10]): 0 | Growth Rate (U2OS [1]; [11]): 1 | Growth Rate (U2OS [1]; [12]): 0 | Growth Rate (U2OS [1]; [13]): 1 | Growth Rate (U2OS [1]; [14]): 0 | Population Apoptotic (%) (HEK-293T [2]; 12 h, replicate 1): 12% and 19% | Population Fragmented Nuclei (%) (HEK-293T [2]; 12 h, replicate 1): 13% and 11% | Population Healthy Nuclei (%) (HEK-293T [2]; 12 h, replicate 1): 69% and 68% | Population Hoechst High Intensity Objects (%) (HEK-293T [2]; 12 h, replicate 1): 8% and 10% | Population Membrane Permeable-Phenotype (%) (HEK-293T [2]; 12 h, replicate 1): 5% and 3% | Population Mitochondria Different-Phenotype (%) (HEK-293T [2]; 12 h, replicate 1): 7% and 5% | Population Mitotic Cells (%) (HEK-293T [2]; 12 h, replicate 1): 87% and 80% | Population Normal (%) (HEK-293T [2]; 12 h, replicate 1): 91% and 89% | Population Pyknosed Nuclei (%) (HEK-293T [2]; 12 h, replicate 1): 17% and 19% | Population Tubulin-Different-Phenotype (%) (HEK-293T [2]; 12 h, replicate 1): 7% and 3% | Total Cell Count (HEK-293T [2]; 12 h, replicate 1): 607 and 515 | Population Apoptotic (%) (HEK-293T [2]; 12 h, replicate 2): 15% and 18% | Population Fragmented Nuclei (%) (HEK-293T [2]; 12 h, replicate 2): 7% and 9% | Population Healthy Nuclei (%) (HEK-293T [2]; 12 h, replicate 2): 89% and 86% | Population Hoechst High Intensity Objects (%) (HEK-293T [2]; 12 h, replicate 2): 2% and 1% | Population Membrane Permeable-Phenotype (%) (HEK-293T [2]; 12 h, replicate 2): 4% and 1% | Population Mitochondria Different-Phenotype (%) (HEK-293T [2]; 12 h, replicate 2): 17% | Population Mitotic Cells (%) (HEK-293T [2]; 12 h, replicate 2): 84% and 81% | Population Normal (%) (HEK-293T [2]; 12 h, replicate 2): 97% and 98% | Population Pyknosed Nuclei (%) (HEK-293T [2]; 12 h, replicate 2): 2% and 3% | Total Cell Count (HEK-293T [2]; 12 h, replicate 2): 1658 and 1670 | Population Apoptotic (%) (HEK-293T [2]; 24 h, replicate 1): 28% and 16% | Population Fragmented Nuclei (%) (HEK-293T [2]; 24 h, replicate 1): 12% and 14% | Population Healthy Nuclei (%) (HEK-293T [2]; 24 h, replicate 1): 77% | Population Hoechst High Intensity Objects (%) (HEK-293T [2]; 24 h, replicate 1): 6% | Population Membrane Permeable-Phenotype (%) (HEK-293T [2]; 24 h, replicate 1): 10% | Population Mitochondria Different-Phenotype (%) (HEK-293T [2]; 24 h, replicate 1): 4% and 8% | Population Mitotic Cells (%) (HEK-293T [2]; 24 h, replicate 1): 71% and 83% | Population Normal (%) (HEK-293T [2]; 24 h, replicate 1): 93% | Population Pyknosed Nuclei (%) (HEK-293T [2]; 24 h, replicate 1): 10% and 7% | Population Tubulin-Different-Phenotype (%) (HEK-293T [2]; 24 h, replicate 1): 6% and 9% | Total Cell Count (HEK-293T [2]; 24 h, replicate 1): 595 and 667 | Population Apoptotic (%) (HEK-293T [2]; 24 h, replicate 2): 9% and 6% | Population Fragmented Nuclei (%) (HEK-293T [2]; 24 h, replicate 2): 19% and 8% | Population Healthy Nuclei (%) (HEK-293T [2]; 24 h, replicate 2): 78% and 89% | Population Hoechst High Intensity Objects (%) (HEK-293T [2]; 24 h, replicate 2): 2% | Population Membrane Permeable-Phenotype (%) (HEK-293T [2]; 24 h, replicate 2): 2% | Population Mitotic Cells (%) (HEK-293T [2]; 24 h, replicate 2): 90% and 93% | Population Normal (%) (HEK-293T [2]; 24 h, replicate 2): 97% | Population Pyknosed Nuclei (%) (HEK-293T [2]; 24 h, replicate 2): 2% and 1% | Population Tubulin-Different-Phenotype (%) (HEK-293T [2]; 24 h, replicate 2): 20% | Total Cell Count (HEK-293T [2]; 24 h, replicate 2): 2108 and 1925 | Growth Rate (Fibroblast [3]; [7]): 0 | Growth Rate (Fibroblast [3]; [8]): 0 | Growth Rate (Fibroblast [3]; [9]): 0 | Growth Rate (Fibroblast [3]; [10]): 1 | Growth Rate (Fibroblast [3]; [11]): 0 | Growth Rate (Fibroblast [3]; [12]): 1 | Growth Rate (Fibroblast [3]; [13]): 0 | Growth Rate (Fibroblast [3]; [14]): 1 | Population Apoptotic (%) (Fibroblast [4]; 12 h, replicate 1): 78% and 77% | Population Fragmented Nuclei (%) (Fibroblast [4]; 12 h, replicate 1): 26% and 22% | Population Healthy Nuclei (%) (Fibroblast [4]; 12 h, replicate 1): 58% and 60% | Population Hoechst High Intensity Objects (%) (Fibroblast [4]; 12 h, replicate 1): 12% and 13% | Population Membrane Permeable-Phenotype (%) (Fibroblast [4]; 12 h, replicate 1): 5% | Population Mitochondria Different-Phenotype (%) (Fibroblast [4]; 12 h, replicate 1): 3% and 6% | Population Mitotic Cells (%) (Fibroblast [4]; 12 h, replicate 1): 21% and 22% | Population Normal (%) (Fibroblast [4]; 12 h, replicate 1): 87% and 86% | Population Pyknosed Nuclei (%) (Fibroblast [4]; 12 h, replicate 1): 15% and 18% | Population Tubulin-Different-Phenotype (%) (Fibroblast [4]; 12 h, replicate 1): 9% and 4% | Total Cell Count (Fibroblast [4]; 12 h, replicate 1): 308 and 230 | Population Fragmented Nuclei (%) (Fibroblast [4]; 12 h, replicate 2): 33% and 67% | Population Healthy Nuclei (%) (Fibroblast [4]; 12 h, replicate 2): 49% and 28% | Population Hoechst High Intensity Objects (%) (Fibroblast [4]; 12 h, replicate 2): 38% and 40% | Population Mitochondria Different-Phenotype (%) (Fibroblast [4]; 12 h, replicate 2): 19% and 42% | Population Normal (%) (Fibroblast [4]; 12 h, replicate 2): 61% and 59% | Total Cell Count (Fibroblast [4]; 12 h, replicate 2): 103 and 83 | Population Apoptotic (%) (Fibroblast [4]; 24 h, replicate 1): 69% and 48% | Population Fragmented Nuclei (%) (Fibroblast [4]; 24 h, replicate 1): 22% and 21% | Population Healthy Nuclei (%) (Fibroblast [4]; 24 h, replicate 1): 62% and 63% | Population Hoechst High Intensity Objects (%) (Fibroblast [4]; 24 h, replicate 1): 16% and 19% | Population Membrane Permeable-Phenotype (%) (Fibroblast [4]; 24 h, replicate 1): 5% and 4% | Population Mitochondria Different-Phenotype (%) (Fibroblast [4]; 24 h, replicate 1): 7% | Population Mitotic Cells (%) (Fibroblast [4]; 24 h, replicate 1): 30% and 51% | Population Normal (%) (Fibroblast [4]; 24 h, replicate 1): 83% and 80% | Population Pyknosed Nuclei (%) (Fibroblast [4]; 24 h, replicate 1): 14% and 15% | Population Tubulin-Different-Phenotype (%) (Fibroblast [4]; 24 h, replicate 1): 9% and 4% | Total Cell Count (Fibroblast [4]; 24 h, replicate 1): 321 and 238 | Population Fragmented Nuclei (%) (Fibroblast [4]; 24 h, replicate 2): 44% and 63% | Population Healthy Nuclei (%) (Fibroblast [4]; 24 h, replicate 2): 46% and 34% | Population Hoechst High Intensity Objects (%) (Fibroblast [4]; 24 h, replicate 2): 38% | Population Membrane Permeable-Phenotype (%) (Fibroblast [4]; 24 h, replicate 2): 10% and 0% | Population Normal (%) (Fibroblast [4]; 24 h, replicate 2): 61% | Total Cell Count (Fibroblast [4]; 24 h, replicate 2): 103 and 84 | Growth Rate (HEK-293T [5]; 0 h, replicate number 1, timepoint 0 hours): 0 | Growth Rate (HEK-293T [5]; [7]): 1 | Growth Rate (HEK-293T [5]; [14]): 1 | Population Apoptotic (%) (U2OS [6]; 12 h, replicate 1): 23% and 20% | Population Fragmented Nuclei (%) (U2OS [6]; 12 h, replicate 1): 3% | Population Healthy Nuclei (%) (U2OS [6]; 12 h, replicate 1): 88% | Population Hoechst High Intensity Objects (%) (U2OS [6]; 12 h, replicate 1): 2% and 3% | Population Membrane Permeable-Phenotype (%) (U2OS [6]; 12 h, replicate 1): 12% and 11% | Population Mitochondria Different-Phenotype (%) (U2OS [6]; 12 h, replicate 1): 11% and 23% | Population Mitotic Cells (%) (U2OS [6]; 12 h, replicate 1): 76% and 80% | Population Normal (%) (U2OS [6]; 12 h, replicate 1): 97% and 96% | Population Pyknosed Nuclei (%) (U2OS [6]; 12 h, replicate 1): 7% and 6% | Population Tubulin-Different-Phenotype (%) (U2OS [6]; 12 h, replicate 1): 14% and 25% | Total Cell Count (U2OS [6]; 12 h, replicate 1): 250 and 141 | Population Apoptotic (%) (U2OS [6]; 12 h, replicate 2): 50% and 33% | Population Fragmented Nuclei (%) (U2OS [6]; 12 h, replicate 2): 5% and 8% | Population Healthy Nuclei (%) (U2OS [6]; 12 h, replicate 2): 90% and 87% | Population Hoechst High Intensity Objects (%) (U2OS [6]; 12 h, replicate 2): 11% and 13% | Population Membrane Permeable-Phenotype (%) (U2OS [6]; 12 h, replicate 2): 15% and 7% | Population Mitochondria Different-Phenotype (%) (U2OS [6]; 12 h, replicate 2): 21% and 25% | Population Mitotic Cells (%) (U2OS [6]; 12 h, replicate 2): 50% and 66% | Population Normal (%) (U2OS [6]; 12 h, replicate 2): 88% and 86% | Population Pyknosed Nuclei (%) (U2OS [6]; 12 h, replicate 2): 4% | Population Tubulin-Different-Phenotype (%) (U2OS [6]; 12 h, replicate 2): 19% and 24% | Total Cell Count (U2OS [6]; 12 h, replicate 2): 152 and 113 | Population Apoptotic (%) (U2OS [6]; 24 h, replicate 1): 42% and 34% | Population Fragmented Nuclei (%) (U2OS [6]; 24 h, replicate 1): 2% and 3% | Population Healthy Nuclei (%) (U2OS [6]; 24 h, replicate 1): 93% and 90% | Population Hoechst High Intensity Objects (%) (U2OS [6]; 24 h, replicate 1): 2% and 1% | Population Membrane Permeable-Phenotype (%) (U2OS [6]; 24 h, replicate 1): 8% and 7% | Population Mitochondria Different-Phenotype (%) (U2OS [6]; 24 h, replicate 1): 9% | Population Mitotic Cells (%) (U2OS [6]; 24 h, replicate 1): 57% and 65% | Population Normal (%) (U2OS [6]; 24 h, replicate 1): 97% and 98% | Population Pyknosed Nuclei (%) (U2OS [6]; 24 h, replicate 1): 5% | Population Tubulin-Different-Phenotype (%) (U2OS [6]; 24 h, replicate 1): 25% and 18% | Total Cell Count (U2OS [6]; 24 h, replicate 1): 149 and 352 | Population Fragmented Nuclei (%) (U2OS [6]; 24 h, replicate 2): 8% and 7% | Population Healthy Nuclei (%) (U2OS [6]; 24 h, replicate 2): 87% and 85% | Population Hoechst High Intensity Objects (%) (U2OS [6]; 24 h, replicate 2): 4% and 5% | Population Membrane Permeable-Phenotype (%) (U2OS [6]; 24 h, replicate 2): 15% and 9% | Population Mitochondria Different-Phenotype (%) (U2OS [6]; 24 h, replicate 2): 24% and 37% | Population Normal (%) (U2OS [6]; 24 h, replicate 2): 95% and 94% | Population Pyknosed Nuclei (%) (U2OS [6]; 24 h, replicate 2): 4% and 6% | Population Tubulin-Different-Phenotype (%) (U2OS [6]; 24 h, replicate 2): 16% and 24% | Total Cell Count (U2OS [6]; 24 h, replicate 2): 184 and 121
